Data: ChEMBL document CHEMBL1129738, “3-Aryl-1,2-diacetamidopropane derivatives as novel and potent NK-1 receptor antagonists” (J Med Chem, 1996)

Key:
[1] = target: Substance-P receptor (Homo sapiens, UniProt P25103); test: Inhibitory activity against Tachykinin receptor 1 in human IM-9 cells using [125I]-labeled Boltan-Hunter substance P as radioligand; assay type: cell-based
[2] = target: Substance-P receptor (Rattus norvegicus, UniProt P14600); test: Inhibitory activity against Tachykinin receptor 1 in rat brain using [125I]-labeled Boltan-Hunter substance P as radioligand; assay type: tissue-based
[3] = target: T1, Substance-K receptor (Oryctolagus cuniculus, UniProt P79218); test: Inhibition of neurokinin A induced contraction of rabbit pulmonary artery (RPA) tissue expressing Tachykinin receptor 2; assay type: functional, tissue-based; settings: read-out: pA2 (converted)
T1 sequence (P79218 whole entry): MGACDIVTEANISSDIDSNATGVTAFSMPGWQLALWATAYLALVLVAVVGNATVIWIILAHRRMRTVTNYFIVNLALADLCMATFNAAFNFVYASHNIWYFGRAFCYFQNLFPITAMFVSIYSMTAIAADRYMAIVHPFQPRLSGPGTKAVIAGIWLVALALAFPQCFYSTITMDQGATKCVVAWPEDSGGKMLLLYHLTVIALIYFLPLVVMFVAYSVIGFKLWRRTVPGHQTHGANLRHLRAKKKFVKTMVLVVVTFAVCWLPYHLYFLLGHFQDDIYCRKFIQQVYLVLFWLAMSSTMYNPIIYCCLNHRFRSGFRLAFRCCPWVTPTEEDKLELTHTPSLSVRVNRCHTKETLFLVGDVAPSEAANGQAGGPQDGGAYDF

[4] = test system: U-373 MG (Homo sapiens); test: In vitro inhibitory activity against P induced IL-6 secretion in U-373 MG Astrocytoma cells
[5] = test system: U11 MG; test: In vitro inhibitory activity against P induced phosphatidyl inositol turnover in UC-11 MG Astrocytoma cells; assay type: functional, cell-based, Homo sapiens
Method in brief: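 Human UC-11 MG astrocytoma cells; inhibition of substance P-induced phosphatidylinositol turnover; Ki in nM; mean of two determinations.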

[6] = target: Substance-P receptor (Mus musculus, UniProt P30548); test: Inhibitory activity against Tachykinin receptor 1 in mouse brain using [125I]-labeled Boltan-Hunter substance P as radioligand; assay type: tissue-based
[7] = target: T2, Neuromedin-K receptor (Rattus norvegicus, UniProt P16177); test: Inhibition of neurokinin B induced contraction of rat portal vein (RPV) tissue expressing Tachykinin receptor 3; assay type: functional; settings: read-out: pA2 (converted)
T2 sequence (P16177 whole entry): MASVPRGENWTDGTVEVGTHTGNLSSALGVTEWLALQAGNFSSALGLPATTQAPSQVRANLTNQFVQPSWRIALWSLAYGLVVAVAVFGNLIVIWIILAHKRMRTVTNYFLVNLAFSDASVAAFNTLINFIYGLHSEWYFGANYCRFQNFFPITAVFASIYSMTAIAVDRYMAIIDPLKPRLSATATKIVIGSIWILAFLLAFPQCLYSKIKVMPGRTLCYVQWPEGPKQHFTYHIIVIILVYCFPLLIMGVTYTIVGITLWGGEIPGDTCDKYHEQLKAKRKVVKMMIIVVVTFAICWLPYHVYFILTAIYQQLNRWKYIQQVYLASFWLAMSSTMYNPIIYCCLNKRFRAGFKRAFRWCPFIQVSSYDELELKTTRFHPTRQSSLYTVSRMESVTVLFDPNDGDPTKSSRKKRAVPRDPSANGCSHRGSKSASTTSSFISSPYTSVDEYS

[8] = target: Substance-P receptor (Cavia porcellus, UniProt P30547); test: Inhibitory activity against Tachykinin receptor 1 in guinea pig brain using [125I]-labeled Boltan-Hunter substance P as radioligand
Sequence of Substance-P receptor (Cavia porcellus, UniProt P30547) (P30547 whole entry): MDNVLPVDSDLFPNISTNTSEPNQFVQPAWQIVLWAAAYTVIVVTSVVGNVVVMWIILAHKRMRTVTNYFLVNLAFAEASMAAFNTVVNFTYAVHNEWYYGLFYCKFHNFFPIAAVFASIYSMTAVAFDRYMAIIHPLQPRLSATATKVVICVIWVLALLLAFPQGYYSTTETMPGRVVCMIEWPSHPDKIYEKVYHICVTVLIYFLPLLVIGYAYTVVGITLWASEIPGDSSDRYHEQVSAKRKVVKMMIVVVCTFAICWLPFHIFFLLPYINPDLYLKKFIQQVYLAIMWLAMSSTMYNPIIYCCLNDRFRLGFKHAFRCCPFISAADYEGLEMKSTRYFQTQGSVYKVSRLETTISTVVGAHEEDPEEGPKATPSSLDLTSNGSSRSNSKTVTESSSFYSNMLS

Sequence of Substance-P receptor (Homo sapiens, UniProt P25103) (P25103 whole entry): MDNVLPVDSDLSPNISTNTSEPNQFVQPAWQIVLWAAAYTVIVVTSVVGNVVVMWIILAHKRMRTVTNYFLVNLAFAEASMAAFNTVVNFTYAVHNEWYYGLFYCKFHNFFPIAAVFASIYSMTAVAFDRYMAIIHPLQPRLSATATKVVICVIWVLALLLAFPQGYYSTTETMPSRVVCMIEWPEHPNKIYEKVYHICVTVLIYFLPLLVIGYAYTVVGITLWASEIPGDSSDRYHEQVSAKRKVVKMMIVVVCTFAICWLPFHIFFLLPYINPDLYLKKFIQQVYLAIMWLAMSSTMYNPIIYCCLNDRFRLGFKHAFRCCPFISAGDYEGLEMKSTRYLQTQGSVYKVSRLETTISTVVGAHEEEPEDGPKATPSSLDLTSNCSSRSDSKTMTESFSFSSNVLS
Sequence of Substance-P receptor (Rattus norvegicus, UniProt P14600) (P14600 whole entry): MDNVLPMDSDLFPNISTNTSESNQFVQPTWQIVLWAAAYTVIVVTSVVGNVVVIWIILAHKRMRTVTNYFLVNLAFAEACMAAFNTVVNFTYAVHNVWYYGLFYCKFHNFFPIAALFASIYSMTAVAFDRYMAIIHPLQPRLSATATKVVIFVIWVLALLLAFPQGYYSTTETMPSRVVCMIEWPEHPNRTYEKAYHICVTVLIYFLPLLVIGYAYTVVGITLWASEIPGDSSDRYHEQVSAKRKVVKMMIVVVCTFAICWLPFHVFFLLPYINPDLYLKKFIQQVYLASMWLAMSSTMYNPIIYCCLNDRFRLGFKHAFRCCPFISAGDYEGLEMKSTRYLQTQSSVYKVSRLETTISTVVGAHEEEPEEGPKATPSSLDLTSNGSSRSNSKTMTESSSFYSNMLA
Sequence of Substance-P receptor (Mus musculus, UniProt P30548) (P30548 whole entry): as the sequence (P14600 whole entry) above, with M7V, I15T, V266I, E367D counted along it

Row | Compound | IC50 [1] [nM] | also measured
1 | CC(=O)N(Cc1ccccc1Cl)C[C@H](Cc1c[nH]c2ccccc12)NC(=O)CN1CCC(N2CCCCC2)CC1 | 159 | 
2 | COc1ccccc1CN(C[C@H](Cc1c[nH]c2ccccc12)NC(=O)CN1CCN(c2ccccc2)CC1)C(C)=O |  | Kb [3]: 20000 nM; Ki [4]: 3500 nM; Ki [5]: 630 nM
3 | COc1ccccc1CN[C@H]1C2CCN(CC2)[C@H]1C(c1ccccc1)c1ccccc1 [CP-96345] |  | Kb [3]: 50100 nM; Kb [7]: 2510 nM; Ki [4]: 4 nM; Ki [5]: 5.2 nM
4 | CCN(Cc1ccccc1OC)CC(Cc1c[nH]c2ccccc12)NC(=O)CN1CCN(c2ccccc2)CC1 (centres undefined) | 85 | 
5 | COc1ccccc1CN(CC(Cc1c[nH]c2ccccc12)NC(=O)CN1CCCCC1)C(C)=O (centres undefined) | 33 | 
6 | COc1ccccc1CN(CC(NC(=O)CN1CCN(c2ccccc2)CC1)C(C)C)C(C)=O (centres undefined) | > 5000 | 
7 | COc1ccccc1CN(CC(NC(=O)CN1CCN(c2ccccc2)CC1)c1ccc(Cl)c(Cl)c1)C(C)=O (centres undefined) | 338 | 
8 | COc1ccccc1CN(CC(NC(=O)CN1CCN(c2ccccc2)CC1)c1ccccc1)C(C)=O (centres undefined) | 474 | 
9 | COc1ccccc1CN(CC(CC1CNc2ccccc21)NC(=O)CN1CCN(c2ccccc2)CC1)C(C)=O (centres undefined) | 27.4 | 
10 | COc1ccccc1CNCC(Cc1c[nH]c2ccccc12)NC(=O)CN1CCN(c2ccccc2)CC1 (centres undefined) | 51 | 
11 | COc1ccccc1CN(C[C@H](Cc1c[nH]c2ccccc12)NC(=O)CN1CCC(N2CCCCC2)CC1)C(C)=O |  | Kb [3]: 20000 nM; Kb [7]: 200 nM; Ki [5]: 5600 nM
12 | CC(=O)N(CCc1ccccc1)CC(Cc1c[nH]c2ccccc12)NC(=O)CN1CCN(c2ccccc2)CC1 (centres undefined) | 126 | 
13 | CCCCN(CC(Cc1c[nH]c2ccccc12)NC(=O)CN1CCN(c2ccccc2)CC1)C(C)=O (centres undefined) | 149 | 
14 | COc1ccccc1CN(C[C@H](Cc1c[nH]c2ccccc12)NC(=O)CN1CCN(C2CCCCC2)CC1)C(C)=O | 80.9 | 
15 | COc1ccccc1CN(C[C@@H](Cc1c[nH]c2ccccc12)NC(=O)CN1CCN(c2ccccc2)CC1)C(C)=O |  | Ki [4]: 1.2 nM; Ki [5]: 0.48 nM
16 | COc1ccccc1CN(C[C@@H](Cc1c[nH]c2ccccc12)NC(=O)CN1CCC(N2CCCCC2)CC1)C(C)=O [LANEPITANT] |  | Kb [3]: 20000 nM; Kb [7]: 20000 nM; Ki [4]: 5.5 nM; Ki [5]: 1.3 nM
17 | CC(=O)N(CC(Cc1c[nH]c2ccccc12)NC(=O)CN1CCN(c2ccccc2)CC1)c1ccccc1 (centres undefined) | > 5000 | 
18 | COc1ccccc1CN(CCNC(=O)CN1CCN(c2ccccc2)CC1)C(C)=O | > 5000 | 
19 | COc1ccccc1CC(=N)N1C[C@@H]2C(=O)CCC(c3ccccc3)(c3ccccc3)[C@@H]2C1 | 30 | IC50 [8]: 32 nM; IC50 [2]: 6.7 nM; IC50 [6]: 8.7 nM
20 | CC(=O)N(C)CC(Cc1c[nH]c2ccccc12)NC(=O)CN1CCN(c2ccccc2)CC1 (centres undefined) | > 5000 | 

Second part, led by results:

Row | IC50 [1] [nM] | Compound | also measured
21 | 21.9 | CC(=O)N(CC1CCCCC1)CC(Cc1c[nH]c2ccccc12)NC(=O)CN1CCN(c2ccccc2)CC1 (centres undefined) | 
22 | 5.3 | COc1ccccc1CN(CC(Cc1c[nH]c2ccccc12)NC(=O)CN1CCN(C)CC1)C(C)=O (centres undefined) | 
23 | 0.34 | COc1ccccc1CN(CC(Cc1c[nH]c2ccccc12)NC(=O)CN1CCN(C2CCCCC2)CC1)C(C)=O (centres undefined) | 
24 | 1.9 | CC(=O)N(Cc1ccccc1Cl)CC(Cc1c[nH]c2ccccc12)NC(=O)CN1CCN(c2ccccc2)CC1 (centres undefined) | 
25 | 2.5 | COc1ccc(CN(CC(Cc2c[nH]c3ccccc23)NC(=O)CN2CCN(c3ccccc3)CC2)C(C)=O)cc1 (centres undefined) | IC50 [2]: 1100 nM
26 | 1.18 | COc1ccccc1CN(CC(Cc1csc2ccccc12)NC(=O)CN1CCN(c2ccccc2)CC1)C(C)=O (centres undefined) | 
27 | 0.8 | COc1ccccc1CN(C=O)CC(Cc1c[nH]c2ccccc12)NC(=O)CN1CCN(c2ccccc2)CC1 (centres undefined) | 
28 | 2.8 | COc1ccccc1CN(CC(Cc1c[nH]c2ccccc12)NC(=O)CN1CCC(N(C)C)CC1)C(C)=O (centres undefined) | 
29 | 0.18 | COc1ccccc1CN(C[C@@H](Cc1c[nH]c2ccccc12)NC(=O)CN1CCN(C2CCCCC2)CC1)C(C)=O | IC50 [2]: 1.5 nM; IC50 [6]: 1.3 nM
30 | 11 | COc1ccccc1CN(CC(Cc1ccc2ccccc2c1)NC(=O)CN1CCN(c2ccccc2)CC1)C(C)=O (centres undefined) | 
31 | 1.54 | COc1ccccc1CN(CC(Cc1c[nH]c2ccccc12)NC(=O)CN1CCN(c2ccccc2)CC1)C(=O)CN(C)C (centres undefined) | IC50 [2]: 480 nM; IC50 [6]: 200 nM
32 | 4 | COc1ccccc1CN(CC(Cc1c[nH]c2ccccc12)NC(=O)CN1CCN(c2ccccc2)CC1)S(C)(=O)=O (centres undefined) | 
33 | 1.28 | COC(=O)CC(=O)N(Cc1ccccc1OC)CC(Cc1c[nH]c2ccccc12)NC(=O)CN1CCN(c2ccccc2)CC1 (centres undefined) | 
34 | 4.5 | COc1ccccc1CN(CC(Cc1c[nH]c2ccccc12)NC(=O)CN1CCC(c2ccccc2)CC1)C(C)=O (centres undefined) | 
35 | 7.2 | CSc1ccccc1CN(CC(Cc1c[nH]c2ccccc12)NC(=O)CN1CCN(c2ccccc2)CC1)C(C)=O (centres undefined) | 
36 | 3.2 | CC(=O)N(Cc1ccccc1C(F)(F)F)CC(Cc1c[nH]c2ccccc12)NC(=O)CN1CCN(c2ccccc2)CC1 (centres undefined) | 
37 | 2.2 | CC(=O)N(Cc1ccccc1)CC(Cc1c[nH]c2ccccc12)NC(=O)CN1CCN(c2ccccc2)CC1 (centres undefined) | 
38 | 3.1 | COc1ccccc1CN(CC(Cc1c[nH]c2ccccc12)NC(=O)CN1CC=C(c2ccccc2)CC1)C(C)=O (centres undefined) | 
39 | 0.81 | CCC(=O)N(Cc1ccccc1OC)CC(Cc1c[nH]c2ccccc12)NC(=O)CN1CCN(c2ccccc2)CC1 (centres undefined) | 
40 | 3 | CC(=O)N(Cc1ccccc1[N+](=O)[O-])CC(Cc1c[nH]c2ccccc12)NC(=O)CN1CCN(c2ccccc2)CC1 (centres undefined) | 
41 | 2.73 | COc1ccccc1CN(CC(Cc1cccc2ccccc12)NC(=O)CN1CCN(c2ccccc2)CC1)C(C)=O (centres undefined) | 
42 | 0.98 | COc1ccccc1CN(CC(Cc1c[nH]c2ccccc12)NC(=O)CN1CCN(Cc2ccccc2)CC1)C(C)=O (centres undefined) | IC50 [8]: 0.88 nM; IC50 [2]: 16 nM
43 | 0.18 | CC(=O)N(Cc1ccccc1Cl)CC(Cc1c[nH]c2ccccc12)NC(=O)CN1CCC(N2CCCCC2)CC1 (centres undefined) | 
44 | 5.5 | CCOC(=O)N(Cc1ccccc1OC)CC(Cc1c[nH]c2ccccc12)NC(=O)CN1CCN(c2ccccc2)CC1 (centres undefined) | 
45 | 2 | COc1ccccc1CN(CC(Cc1c[nH]c2ccccc12)NC(=O)CN1CCN(c2ccccc2)CC1)C(=O)c1ccccc1 (centres undefined) | 
46 | 3.2 | CC(=O)N(Cc1ccccc1C)CC(Cc1c[nH]c2ccccc12)NC(=O)CN1CCN(c2ccccc2)CC1 (centres undefined) | 
47 | 27 | COc1ccccc1CN(CC(Cc1c[nH]c2ccccc12)NC(=O)CN1CCOCC1)C(C)=O (centres undefined) | 
48 | 3 | CNC(=O)N(Cc1ccccc1OC)CC(Cc1c[nH]c2ccccc12)NC(=O)CN1CCN(c2ccccc2)CC1 (centres undefined) | 
